In ChEMBL document CHEMBL2346664, “Synthesis, characterization and in vitro anticancer evaluation of novel 1,2,4-triazolin-3-one derivatives” (2013):

What was measured:
Assay type in all cases: functional
786-0 = assay: Growth inhibition of human 786-0 cells after 48 hrs by sulforhodamine B assay; settings: 786-0, 48 h
How it was run: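 NCI 60-cell-line five-dose screen at 0.01, 0.1, 1, 10 and 100 µM final. Cells were plated at 5,000–40,000/well and grown 24 h at 37 °C, 5% CO2, then exposed to drug continuously for 48 h. Adherent cells were fixed with cold TCA (10% final) and stained with SRB; absorbance read at 515 nm. GI50 is the concentration where [(Ti-Tz)/(C-Tz)]×100 = 50, with Tz plates fixed at drug addition.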

[1] = Growth inhibition of human HCC2998 cells assessed as cell growth at 10 '-6 M after 48 hrs by sulforhodamine B assay; settings: HCC 2998, 48 h, read-out: Activity
[2] = Growth inhibition of human NCI-ADR-RES cells assessed as cell growth at 10 '-5 M after 48 hrs by sulforhodamine B assay; settings: read-out: Activity
K562 = assay: Growth inhibition of human K562 cells after 48 hrs by sulforhodamine B assay; settings: K562, 48 h
How it was run: (§1)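 NCI 60-cell-line five-dose screen. Cells were plated at 5,000–40,000/well by doubling time and grown 24 h at 37 °C, 5% CO2. Time-zero plates were TCA-fixed. Drug from DMSO stock was tested at 0.01, 0.1, 1, 10 and 100 µM final for 48 h continuous exposure. Read-out was SRB at 515 nm. GI50 is the concentration giving 50% reduction in net protein increase versus untreated control.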

A549 = assay: Growth inhibition of human A549 cells assessed as cell growth at 10 '-6 M after 48 hrs by sulforhodamine B assay; settings: A549, 48 h, read-out: Activity
How it was run: (§2)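 Percent growth at each of the five concentrations of the 48 h continuous-exposure NCI SRB screen. Drug stocks were in DMSO at 400× the top final concentration and diluted in medium with gentamicin. Growth was calculated as [(Ti-Tz)/(C-Tz)]×100 when Ti ≥ Tz, or [(Ti-Tz)/Tz]×100 when Ti < Tz. Tz plates were fixed at drug addition; untreated wells served as control. Absorbance was read at 515 nm.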

NCI-H460 = assay: Growth inhibition of human NCI-H460 cells assessed as cell growth at 10 '-5 M after 48 hrs by sulforhodamine B assay; settings: NCI-H460, 48 h, read-out: Activity
SK-MEL-2 [3] = assay: Growth inhibition of human SK-MEL-2 cells assessed as cell growth at 10 '-6 M after 48 hrs by sulforhodamine B assay; settings: SK-MEL-2, 48 h, read-out: Activity
SNB-75 = assay: Growth inhibition of human SNB75 cells assessed as cell growth at 10 '-4 M after 48 hrs by sulforhodamine B assay; settings: SNB-75, 48 h, read-out: Activity
SK-MEL-2 [4] = assay: Growth inhibition of human SK-MEL-2 cells assessed as cell growth at 10 '-5 M after 48 hrs by sulforhodamine B assay; settings: SK-MEL-2, 48 h, read-out: Activity
CAKI-1 = assay: Growth inhibition of human CAKI-1 cells assessed as cell growth at 10 '-6 M after 48 hrs by sulforhodamine B assay; settings: CAKI-1, 48 h, read-out: Activity; how it was run: as §2
[5] = Growth inhibition of human HCC2998 cells assessed as growth inhibition at 10 uM after 48 hrs by sulforhodamine B assay; settings: HCC 2998, 48 h, read-out: GI
MDA-MB-435 = assay: Growth inhibition of human MDA-MB-435 cells assessed as cell growth at 10 '-5 M after 48 hrs by sulforhodamine B assay; settings: MDA-MB-435, 48 h, read-out: Activity
PC-3 [6] = assay: Growth inhibition of human PC3 cells assessed as cell growth at 10 '-7 M after 48 hrs by sulforhodamine B assay; settings: PC-3, 48 h, read-out: Activity
HCT-15 = assay: Growth inhibition of human HCT15 cells after 48 hrs by sulforhodamine B assay; settings: HCT-15, 48 h; how it was run: as §1
MDA-MB-231 = assay: Growth inhibition of human MDA-MB-231 cells assessed as cell growth at 10 '-5 M after 48 hrs by sulforhodamine B assay; settings: MDA-MB-231, 48 h, read-out: Activity
HOP-62 = assay: Growth inhibition of human HOP62 cells after 48 hrs by sulforhodamine B assay; settings: HOP-62, 48 h; how it was run: as §1
SF-295 [7] = assay: Growth inhibition of human SF295 cells assessed as cell growth at 10 uM after 48 hrs by sulforhodamine B assay; settings: SF-295, 48 h, read-out: Activity
SNB-19 = assay: Growth inhibition of human SNB19 cells assessed as growth inhibition at 10 uM after 48 hrs by sulforhodamine B assay; settings: SNB-19, 48 h, read-out: GI
MDA-MB-468 [8] = assay: Growth inhibition of human MDA-MB-468 cells assessed as cell growth at 10 '-4 M after 48 hrs by sulforhodamine B assay; settings: MDA-MB-468, 48 h, read-out: Activity
MDA-MB-468 [9] = assay: Growth inhibition of human MDA-MB-468 cells assessed as cell growth at 10 '-5 M after 48 hrs by sulforhodamine B assay; settings: MDA-MB-468, 48 h, read-out: Activity
OVCAR-3 = assay: Growth inhibition of human OVCAR3 cells assessed as cell growth at 10 '-8 M after 48 hrs by sulforhodamine B assay; settings: OVCAR-3, 48 h, read-out: Activity
MCF7 = assay: Growth inhibition of human MCF7 cells assessed as cell growth at 10 '-5 M after 48 hrs by sulforhodamine B assay; settings: MCF7, 48 h, read-out: Activity
SF-295 [10] = assay: Growth inhibition of human SF295 cells assessed as cell growth at 10 '-4 M after 48 hrs by sulforhodamine B assay; settings: SF-295, 48 h, read-out: Activity
NCI-H23 = assay: Growth inhibition of human NCI-H23 cells assessed as cell growth at 10 '-4 M after 48 hrs by sulforhodamine B assay; settings: NCI-H23, 48 h, read-out: Activity
Malme-3M = assay: Growth inhibition of human MALME-3M cells assessed as cell growth at 10 '-7 M after 48 hrs by sulforhodamine B assay; settings: read-out: Activity
[11] = Growth inhibition of human EKVX cells assessed as cell growth at 10 '-4 M after 48 hrs by sulforhodamine B assay; settings: read-out: Activity
TK-10 = assay: Growth inhibition of human TK10 cells assessed as cell growth at 10 '-4 M after 48 hrs by sulforhodamine B assay; settings: TK-10, 48 h, read-out: Activity
PC-3 [12] = assay: Growth inhibition of human PC3 cells after 48 hrs by sulforhodamine B assay; settings: PC-3, 48 h
KM12 = assay: Growth inhibition of human KM12 cells assessed as cell growth at 10 '-6 M after 48 hrs by sulforhodamine B assay; settings: KM12, 48 h, read-out: Activity
[13] = read-out: LD50 (the source's name)

Cc1nn(-c2ccc(Cl)cc2)c(=O)n1CCN1CCOCC1
GI50 (786-0): 5.75 µM | CC50 (786-0; read-out: pLC50 (the source's name) (converted)): > 100 µM | TGI (786-0; read-out: pTGI): > 100 µM

Cc1cc(=O)oc2cc(OCCn3c(C)nn(-c4ccc(Cl)cc4)c3=O)ccc12
growth at 1 µM [1]: 76% | growth at 10 µM [2]: 10% | GI50 (K562): 1.29 µM | TGI (K562): > 1 µM | CC50 (K562; [13]): > 1 µM | growth at 1 µM (A549): 96% | growth at 10 µM (NCI-H460): 9% | growth at 1 µM (SK-MEL-2 [3]): 112% | growth at 100 µM (SNB-75): -25% | growth at 10 µM (SK-MEL-2 [4]): 62% | growth at 1 µM (CAKI-1): 68% | inhibition of growth at 10 µM [5]: 53.3% | growth at 10 µM (MDA-MB-435): -27% | growth at 0.1 µM (PC-3 [6]): 90% | GI50 (HCT-15): 3.2 µM | TGI (HCT-15): > 1 µM | CC50 (HCT-15; [13]): > 1 µM | growth at 10 µM (MDA-MB-231): 42% | GI50 (HOP-62): 3.05 µM | TGI (HOP-62): 3.29 µM | CC50 (HOP-62; [13]): > 1 µM | growth at 10 µM (SF-295 [7]): 14% | inhibition of growth at 10 µM (SNB-19): 45.5% | growth at 100 µM (MDA-MB-468 [8]): -5% | growth at 10 µM (MDA-MB-468 [9]): 15% | growth at 0.01 µM (OVCAR-3): 111% | growth at 10 µM (MCF7): 14% | growth at 100 µM (SF-295 [10]): 16% | growth at 100 µM (NCI-H23): 19% | growth at 0.1 µM (Malme-3M): 104% | growth at 100 µM [11]: 55% | growth at 100 µM (TK-10): -3% | GI50 (PC-3 [12]): 8.13 µM | TGI (PC-3 [12]): > 1 µM | CC50 (PC-3 [12]; [13]): > 1 µM | growth at 1 µM (KM12): 58%
